According to ChEMBL document CHEMBL6134765, “Rapid identification of novel indolylarylsulfone derivatives as potent HIV-1 NNRTIs via miniaturized CuAAC click-chemistry-based combinatorial libraries” (RSC Med Chem, 2025):

Experiments:
[1] = biological target: Human immunodeficiency virus type 1 reverse transcriptase (Human immunodeficiency virus 1) (UniProt Q72547); assay: Inhibition of recombinant HIV-1 reverse transcriptase at 0.66 mM incubated for 1 hr by ELISA relative to control
In short: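 Each library compound was tested directly as the crude click mixture (diluted in DMSO to 2 mM per well) against HIV-1 RT at 0.66 mM, using an ELISA-based RT kit following the kit protocol. Blank controls held DMSO, TBTA, CuSO4·5H2O and sodium ascorbate. Inhibition is expressed as a percentage.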

[2] = tested on: Human immunodeficiency virus 1; assay: Antiviral activity against HIV-1 harboring K103N mutant infected in human MT4 cells assessed as inhibition of virus induced cytotoxicity incubated for 5 days by spectrophometry based MTT assay; assay type: functional, organism-based; settings: Human immunodeficiency virus 1, MT4, 120 h
In short: (§1)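 MT-4 cells (from Dr. N. Yamamoto, Yamaguchi University) infected with single-mutant (L100I, K103N, Y181C, Y188L, E138K) or double-mutant (F227L/V106A; RES056 = K103N/Y181C) HIV-1 strains. Protection against virus-induced cytotoxicity was read by the MTT method. EC50 is the concentration giving 50% protection of the cell cultures.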

[3] = tested on: Human immunodeficiency virus 2; assay: Antiviral activity against HIV-2 ROD infected in human MT4 cells incubated for 5 days by spectrophotometry based MTT assay; assay type: functional, organism-based; settings: Human immunodeficiency virus 2, ROD, MT4, 120 h
In short: (§2)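 MTT protection assay in MT-4 cells infected with HIV-1 IIIB or HIV-2 ROD. EC50 is the compound concentration giving 50% protection of the cultures against virus-induced cytotoxicity.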

[4] = tested on: Human immunodeficiency virus 1; assay: Antiviral activity against HIV-1 harboring E138K mutant infected in human MT4 cells assessed as inhibition of virus induced cytotoxicity incubated for 5 days by spectrophometry based MTT assay; assay type: functional, organism-based; settings: Human immunodeficiency virus 1, MT4, 120 h; in short: as §1
[5] = tested on: Human immunodeficiency virus 1; assay: Antiviral activity against HIV-1 harboring L100I mutant infected in human MT4 cells assessed as inhibition of virus induced cytotoxicity incubated for 5 days by spectrophometry based MTT assay; assay type: functional, organism-based; settings: Human immunodeficiency virus 1, MT4, 120 h; in short: as §1
[6] = tested on: Human immunodeficiency virus 1; assay: Antiviral activity against HIV-1 harboring Y188L mutant infected in human MT4 cells assessed as inhibition of virus induced cytotoxicity incubated for 5 days by spectrophometry based MTT assay; assay type: functional, organism-based; settings: Human immunodeficiency virus 1, MT4, 120 h; in short: as §1
[7] = tested on: Human immunodeficiency virus 1; assay: Antiviral activity against HIV-1 harboring F227L/V106A double mutant infected in human MT4 cells assessed as inhibition of virus induced cytotoxicity incubated for 5 days by spectrophometry based MTT assay; assay type: functional, organism-based; settings: Human immunodeficiency virus 1, MT4, 120 h; in short: as §1
[8] = Selectivity index, ratio of CC50 for cytotoxicity against human MT4 cells to EC50 for antiviral activity against wild-type HIV-1 IIIB infected in human MT4 cells; assay type: toxicity, cell-based; settings: read-out: Ratio CC50/EC50
In short: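 Selectivity index is calculated as CC50 (mock-infected MT-4, MTT) divided by EC50 (HIV-1 IIIB protection of MT-4, MTT).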

[9] = tested on: Human immunodeficiency virus 1; assay: Antiviral activity against wild-type HIV-1 IIIB infected in human MT4 cells incubated for 5 days by spectrophometry based MTT assay; assay type: functional, organism-based; settings: Human immunodeficiency virus 1, IIIB, MT4, 120 h; in short: as §2
[10] = tested on: Human immunodeficiency virus 1; assay: Antiviral activity against HIV-1 harboring Y181C mutant infected in human MT4 cells assessed as inhibition of virus induced cytotoxicity incubated for 5 days by spectrophometry based MTT assay; assay type: functional, organism-based; settings: Human immunodeficiency virus 1, MT4, 120 h; in short: as §1
[11] = tested on: Human immunodeficiency virus 1; assay: Antiviral activity against HIV-1 harboring RES056 mutant infected in human MT4 cells assessed as inhibition of virus induced cytotoxicity incubated for 5 days by spectrophometry based MTT assay; assay type: functional, organism-based; settings: Human immunodeficiency virus 1, MT4, 120 h; in short: as §1
[12] = Cytotoxicity against human MT4 cells assessed as reduction in cell viability incubated for 5 days by MTT assay; assay type: toxicity, cell-based; settings: time 5 day
In short: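 Mock-infected MT-4 cultures were read by MTT for cell viability. CC50 is the concentration that reduces viability by 50%.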

Compound Cc1cccc(Cn2cc(CNC(=O)c3[nH]c4ccc(Cl)cc4c3S(=O)(=O)c3cc(C)cc(C)c3)nn2)c1 has an inhibition [1] of under 85%.

Cc1cc(C)cc(S(=O)(=O)c2c(C(=O)NCc3cn(CC(=O)NC4CC4)nn3)[nH]c3ccc(Cl)cc23)c1 showed an inhibition [1] of under 85%.

With Cc1cc(C)cc(S(=O)(=O)c2c(C(=O)NCc3cn(Cc4ccccc4C#N)nn3)[nH]c3ccc(Cl)cc23)c1 the inhibition [1] was under 85%.

In the case of Cc1cc(C)cc(S(=O)(=O)c2c(C(=O)NCc3cn(CCN4C(=O)c5ccccc5C4=O)nn3)[nH]c3ccc(Cl)cc23)c1, the inhibition [1] is reported as under 85%.

Cc1cc(C)cc(S(=O)(=O)c2c(C(=O)NCc3cn(Cc4ccc5ccccc5c4)nn3)[nH]c3ccc(Cl)cc23)c1 showed an inhibition [1] of under 85%.

For Cc1cc(C)cc(S(=O)(=O)c2c(C(=O)NCc3cn(CC(=O)N4CCCC4)nn3)[nH]c3ccc(Cl)cc23)c1, the inhibition [1] was under 85%.

For COc1cccc(Cn2cc(CNC(=O)c3[nH]c4ccc(Cl)cc4c3S(=O)(=O)c3cc(C)cc(C)c3)nn2)c1, the inhibition [1] was under 85%.

With Cc1ccc(Cn2cc(CNC(=O)c3[nH]c4ccc(Cl)cc4c3S(=O)(=O)c3cc(C)cc(C)c3)nn2)cc1 the inhibition [1] was under 85%.

Compound Cc1cc(C)cc(S(=O)(=O)c2c(C(=O)NCc3cn(CCCc4ccccc4)nn3)[nH]c3ccc(Cl)cc23)c1 has an EC50 [2] of 3250 nM, an EC50 [3] of over 117000 nM and an EC50 [4] of 1390 nM. The EC50 [5] was 1870 nM, the EC50 [6] was over 117000 nM and the EC50 [7] was 9700 nM. For the same compound, the selectivity ratio [8] was 302, the EC50 [9] was 390 nM and the EC50 [10] was 2710 nM. For the same compound, the EC50 [11] was over 117000 nM, the inhibition [1] was over 85% and the CC50 at 120 h [12] was 117000 nM.

With Cc1cc(C)cc(S(=O)(=O)c2c(C(=O)NCc3cn(-c4cc5ccccc5s4)nn3)[nH]c3ccc(Cl)cc23)c1 the inhibition [1] was under 85%.

Compound COC(=O)c1cccc(-n2cc(CNC(=O)c3[nH]c4ccc(Cl)cc4c3S(=O)(=O)c3cc(C)cc(C)c3)nn2)c1 has an inhibition [1] of under 85%.

Work on Nc1ccn([C@@H]2CS[C@H](CO)O2)c(=O)n1 [LAMIVUDINE] yielded an EC50 [6] of 3560 nM, a selectivity ratio [8] of over 17 and a CC50 at 120 h [12] of over 87200 nM.

Cc1cc(C)cc(S(=O)(=O)c2c(C(=O)NCc3cn([C@H]4C[C@H](n5cc(C)c(=O)[nH]c5=O)O[C@@H]4CO)nn3)[nH]c3ccc(Cl)cc23)c1 (single isomer, unassigned) showed an inhibition [1] of under 85%.

Cc1cc(C)cc(S(=O)(=O)c2c(C(=O)NCc3cn(Cc4cccc(C#N)c4)nn3)[nH]c3ccc(Cl)cc23)c1 gave an EC50 [2] of 1240 nM, an EC50 [3] of over 166000 nM and an EC50 [4] of 350 nM. For the same compound, the EC50 [5] was 340 nM, the EC50 [6] was over 35300 nM and the EC50 [7] was 2960 nM. The selectivity ratio [8] was 2680, the EC50 [9] was 62 nM and the EC50 [10] was 1100 nM. The EC50 [11] was over 166000 nM, the inhibition [1] was over 85% and the CC50 at 120 h [12] was 166000 nM.

Compound Cc1cc(C)cc(S(=O)(=O)c2c(C(=O)NCc3cn(-c4ccc(C(=O)O)cc4)nn3)[nH]c3ccc(Cl)cc23)c1 has an inhibition [1] of under 85%.

Work on Cc1cc(C)cc(S(=O)(=O)c2c(C(=O)NCc3cn(CCc4ccccc4)nn3)[nH]c3ccc(Cl)cc23)c1 yielded an EC50 [2] of 540 nM, an EC50 [3] of over 4690 nM and an EC50 [4] of 870 nM. The EC50 [5] was 1000 nM, the EC50 [6] was over 162000 nM and the EC50 [7] was 4330 nM. It also gave a selectivity ratio [8] of 1080, an EC50 [9] of 150 nM and an EC50 [10] of 2510 nM. It also gave an EC50 [11] of over 4690 nM, an inhibition [1] of over 85% and a CC50 at 120 h [12] of 162000 nM.

For Cc1cc(C)cc(S(=O)(=O)c2c(C(=O)NCc3cn(Cc4ccccc4[N+](=O)[O-])nn3)[nH]c3ccc(Cl)cc23)c1, the EC50 [2] was 510 nM, the EC50 [3] was over 216000 nM and the EC50 [4] was 150 nM. The EC50 [5] was 150 nM, the EC50 [6] was 20800 nM and the EC50 [7] was 1560 nM. For the same compound, the selectivity ratio [8] was over 9120, the EC50 [9] was 24 nM and the EC50 [10] was 290 nM. For the same compound, the EC50 [11] was over 194000 nM, the inhibition [1] was over 85% and the CC50 at 120 h [12] was over 216000 nM.

Compound Cc1cn([C@H]2C[C@H](N=[N+]=[N-])[C@@H](CO)O2)c(=O)[nH]c1=O [ZIDOVUDINE] has an EC50 [7] of 9 nM, a selectivity ratio [8] of over 397 and an EC50 [9] of 19 nM. The EC50 [11] was 2 nM and the CC50 at 120 h [12] was over 7480 nM.

With Cc1cc(C)cc(S(=O)(=O)c2c(C(=O)NCc3cn(Cc4cccc5ccccc45)nn3)[nH]c3ccc(Cl)cc23)c1 the EC50 [2] was 700 nM, the EC50 [3] was over 214000 nM and the EC50 [4] was 240 nM. For the same compound, the EC50 [5] was 300 nM, the EC50 [6] was 25000 nM and the EC50 [7] was 1990 nM. It also gave a selectivity ratio [8] of over 3510, an EC50 [9] of 61 nM and an EC50 [10] of 620 nM. It also gave an EC50 [11] of 113000 nM, an inhibition [1] of over 85% and a CC50 at 120 h [12] of over 214000 nM.
